What was measured:
CRBP1 [1] = target: T1, CRBP1 (Homo sapiens, UniProt P09455); assay: Fluorescence atROL-replacing; type: binding; conditions: for binding to CRBP1: fluorescence titration of holo-CRBP1, 0–10 μM range for O-1918
T1 sequence (P09455 1-135): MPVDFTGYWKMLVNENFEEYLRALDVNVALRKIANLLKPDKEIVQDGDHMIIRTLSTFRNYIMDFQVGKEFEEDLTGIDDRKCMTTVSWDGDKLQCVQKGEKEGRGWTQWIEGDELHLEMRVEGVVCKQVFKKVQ

cannabinoid receptor 2 = conditions: cited from earlier work
RDH5 = target: T2, RDH5 (Bos taurus, UniProt Q27979); assay: 11-cis-retinol oxidation assay in RPE microsomes; type: biochemical; conditions: bovine RPE microsomes preincubated with 10–50 μM
T2 sequence (Q27979 1-318): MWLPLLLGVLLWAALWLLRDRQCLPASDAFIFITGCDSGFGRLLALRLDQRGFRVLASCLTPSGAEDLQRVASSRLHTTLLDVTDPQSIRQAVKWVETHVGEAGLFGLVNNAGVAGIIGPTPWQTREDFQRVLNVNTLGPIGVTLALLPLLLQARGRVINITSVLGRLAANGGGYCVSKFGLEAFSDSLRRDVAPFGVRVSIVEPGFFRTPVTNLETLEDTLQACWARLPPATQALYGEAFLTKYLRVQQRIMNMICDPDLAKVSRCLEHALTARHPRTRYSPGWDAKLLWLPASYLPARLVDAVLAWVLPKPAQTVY
Outline: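 Bovine RPE microsomes (~100 μg total protein) preincubated with 10–50 μM test compound (1:1 to 1:5 molar excess) in 20 mM Tris/HCl pH 8.0, 1% BSA, 20 μM NAD+. 11-cis-Retinol (10 μM) added; 30 °C, 10 min. Stopped with methanol containing 40 mM hydroxylamine, 15 min RT. Hexane extract run on normal-phase HPLC (isocratic 10% ethyl acetate/hexane), detected at 325 nm.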

[2] = Detection and quantification of abn-CBD in the ocular tissues; type: in vivo, Balb/cJ mice
Outline: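 Balb/cJ mice (5–8 weeks, dark-adapted ≥24 h) given a single i.p. 15 mg kg−1 dose. At 1–15 h mice were anaesthetised with ketamine and PBS-perfused. Eyes homogenised in PBS/methanol with 100 pmol deuterated test-compound internal standard, then hexane-extracted, dried and redissolved in ethanol. Quantified by LC/MS on a C18 column (70–100% methanol/water over 10 min), positive-mode ESI ion trap.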

RPE65 = RPE65 (Bos taurus, UniProt Q28175); assay: RPE65 isomerization activity assay in RPE microsomes; type: biochemical; conditions: bovine RPE microsomes preincubated with 10–50 μM
Outline: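 UV-bleached bovine RPE microsomes were the RPE65 source, reacting in the presence of CRALBP. Microsomes preincubated with 10–50 μM test compound (1:1 to 1:5 molar excess). Reaction started with atROL (final 10 μM) and run at 30 °C for 30 min. Products extracted with hexane and analysed by normal-phase HPLC.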

[3] = system: visual cycle retinoid flow; assay: Visual chromophore regeneration after flash; type: in vivo, Balb/cJ mice; conditions: 0.25 mg of compound 1.5 h prior to flash bleaching 75% of rhodopsin
Outline: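 Dark-adapted (≥24 h) Balb/cJ mice given 0.25 mg test compound or DMSO 1.5 h before a flash bleaching 75% of rhodopsin. Kept dark, euthanised 1 min–8 h later; eyes frozen in liquid nitrogen. Under dim red light, eyes homogenised in 40 mM hydroxylamine in PBS/methanol (20 min RT), then hexane-extracted. Normal-phase HPLC (step ethyl acetate/hexane gradient) read at 325 and 360 nm, quantified against standards; n = 4, mean ± sd.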

[4] = system: light-induced retinal damage; assay: Bright light-induced retinal degeneration; type: in vivo, Balb/cJ mice; conditions: IP injection 1.5 h prior to light; OCT and histology a week later
CRBP3 = target: T3, CRBP3 (Homo sapiens, UniProt P82980); assay: Co-crystallization / X-ray structure of CRBP3 with ligand; type: binding; conditions: crystal structure PDB 6E5W
T3 sequence (P82980 1-135): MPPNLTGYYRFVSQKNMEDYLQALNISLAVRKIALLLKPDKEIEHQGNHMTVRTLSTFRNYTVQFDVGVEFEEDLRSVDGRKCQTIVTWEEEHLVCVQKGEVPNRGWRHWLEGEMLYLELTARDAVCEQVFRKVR
Outline: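 Apo-CRBP3 (8 mg mL−1) preincubated 15 min with 300 μM test compound. Drops made from 1 μL protein plus 1 μL 0.2 M sodium malonate pH 5.0, 20% PEG 3350 (w/v). Grown by sitting-drop vapour diffusion at RT.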

[5] = system: recovery of visual sensitivity; assay: Scotopic full-field ERG recovery after photobleach; type: in vivo, Balb/cJ mice; conditions: 30 mg/kg; ERG 4 h after flash bleaching ~50% of visual pigment
cannabinoid receptor 1 = conditions: cited from earlier work
CRBP2 = target: T4, CRBP2 (Homo sapiens, UniProt P50120); assay: Fluorescence-binding assay with CRBP2
T4 sequence (P50120 1-134): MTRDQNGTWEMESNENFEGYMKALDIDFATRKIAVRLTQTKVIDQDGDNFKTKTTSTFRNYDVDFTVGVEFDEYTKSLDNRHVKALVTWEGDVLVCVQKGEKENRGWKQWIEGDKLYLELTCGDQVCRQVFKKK

CRBP4 = target: T5, CRBP4 (Homo sapiens, UniProt Q96R05); assay: Co-crystallization / X-ray structure of CRBP4 with ligand; type: binding; conditions: crystal structure PDB 6E6K
T5 sequence (Q96R05 1-134): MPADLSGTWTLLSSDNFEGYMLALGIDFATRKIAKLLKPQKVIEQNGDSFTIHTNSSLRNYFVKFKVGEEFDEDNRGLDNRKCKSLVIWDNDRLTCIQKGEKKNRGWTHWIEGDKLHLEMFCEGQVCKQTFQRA
Outline: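 CRBP4 purified with a final 0–0.5 M NaCl gradient in 10 mM Tris/HCl pH 8.0, then concentrated to 6 mg mL−1. Protein preincubated with test compound. Crystallised in 0.2 M NaCl, 0.1 M BisTris pH 6.5, 25% PEG 3350 (w/v) by sitting-drop vapour diffusion at RT.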

rodents = conditions: previous studies of wound healing, vasodilation, diabetes; cited from earlier work
LRAT = target: T6, LRAT (Bos taurus, UniProt Q9BGL2); assay: Retinol esterification assay in RPE microsomes; type: biochemical; conditions: bovine RPE microsomes preincubated with 10–50 μM
T6 sequence (Q9BGL2 1-230): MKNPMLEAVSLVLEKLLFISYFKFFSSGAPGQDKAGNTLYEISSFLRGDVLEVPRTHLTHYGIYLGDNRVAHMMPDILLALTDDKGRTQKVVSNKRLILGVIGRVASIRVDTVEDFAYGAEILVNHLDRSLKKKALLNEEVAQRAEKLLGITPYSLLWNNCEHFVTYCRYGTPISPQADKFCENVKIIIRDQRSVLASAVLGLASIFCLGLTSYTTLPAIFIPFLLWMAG
Outline: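 UV-treated bovine RPE microsomes (~100 μg total protein) in 20 mM Tris/HCl pH 7.4, 1 mM DTT, 1% BSA. Test compound (10, 20 or 50 μM) added before atROL (final 10 μM). Initial rate taken after 5 min at RT, quenched with methanol, extracted with hexane. Normal-phase HPLC (isocratic 10% ethyl acetate/hexane, 325 nm). Retinyl esters quantified against synthetic standards.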

CRBP1 [6] = conditions: read-out: affinity for atROL; cited from earlier work

Chain of RPE65 (Q28175 whole entry): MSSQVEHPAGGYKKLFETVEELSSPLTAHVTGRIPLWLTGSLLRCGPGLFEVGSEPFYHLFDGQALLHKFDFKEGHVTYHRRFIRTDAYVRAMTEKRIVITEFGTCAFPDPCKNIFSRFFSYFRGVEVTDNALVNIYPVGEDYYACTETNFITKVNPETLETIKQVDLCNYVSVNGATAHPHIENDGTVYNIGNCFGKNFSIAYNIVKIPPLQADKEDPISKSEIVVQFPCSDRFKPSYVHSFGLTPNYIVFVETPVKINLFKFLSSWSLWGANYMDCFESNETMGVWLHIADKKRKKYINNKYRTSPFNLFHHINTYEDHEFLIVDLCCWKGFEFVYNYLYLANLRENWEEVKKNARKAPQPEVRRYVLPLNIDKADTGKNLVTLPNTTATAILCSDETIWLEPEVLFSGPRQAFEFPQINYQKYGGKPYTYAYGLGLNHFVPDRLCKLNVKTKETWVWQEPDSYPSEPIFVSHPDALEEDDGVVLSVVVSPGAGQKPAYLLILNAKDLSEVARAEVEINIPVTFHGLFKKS

C=C(C)[C@@H]1CCC(C)=C[C@H]1c1c(C)cc(O)cc1O [abn-CBDO, 5-methyl-4-[(1R,6R)-3-methyl-6-prop-1-en-2-ylcyclohex-2-en-1-yl]benzene-1,3-diol]
apparent affinity lowered compared with abn-CBD (CRBP1 [1]; fold change of Ki vs abn-CBD): 4.3 times

C=C(C)[C@H]1CC=C(C)CC1 [limonene]
binding to CRBP1 (CRBP1 [1]): did not observe limonene interacting

C=C(C)[C@@H]1CCC(C)=C[C@H]1c1c(O)cc(O)cc1CCCCC [abn-CBD, 4-[(1R,6R)-3-Methyl-6-prop-1-en-2-ylcyclohex-2-en-1-yl]-5-pentylbenzene-1,3-diol]
interaction with cannabinoid receptor 2 (cannabinoid receptor 2): does not interact | Ki (CRBP1 [1]): ~67 nM | effect on RDH5 enzymatic activity (RDH5): did not cause a measurable decline | half-life ([2]; Balb/cJ, mouse, eye (PBS-perfused, homogenised), ip, 15 mg/kg): ~420 min | time of maximum ocular level after the injection ([2]; single IP dose 15 mg kg^−1): 2 h | maximum ocular level ([2]; single IP dose 15 mg kg^−1, PBS-perfused mouse eyes): 58 pmol/eye | effect on RPE65 enzymatic activity (RPE65): did not cause a measurable decline | atROL level during chromophore regeneration [3]: transient accumulation of atROL | rate of 11-cis-retinal regeneration [3]: noticeably slower | rate of all-trans-retinal clearance vs control [3]: no differences | protection against light-induced retinal damage [4]: largely protected against the light-induced retinal damage | binding to CRBP3 (CRBP3): bind abn-CBD similarly to CRBP1 | recovery of a-wave and b-wave amplitudes after light illumination [5]: slower | interaction with cannabinoid receptor 1 (cannabinoid receptor 1): does not interact | interaction with CRBP2 (CRBP2): absence of interaction | binding to CRBP4 (CRBP4): bind abn-CBD similarly to CRBP1 | toxicity in rodents (rodents): did not report toxicity | effect on LRAT enzymatic activity (LRAT): did not cause a measurable decline

C=C(C)[C@@H]1CCC(C)=C[C@H]1c1c(OC)cc(C)cc1OC [O-1918, 1,3-dimethoxy-5-methyl-2-[(1R,6R)-3-methyl-6-prop-1-en-2-ylcyclohex-2-en-1-yl]benzene]
binding to CRBP1 (CRBP1 [1]): abolished the meaningful binding

CC1=C(/C=C/C(C)=C/C=C/C(C)=C/CO)C(C)(C)CCC1 [atROL, all-trans-retinol]
Ki (CRBP1 [1]): ~34 nM | Kd (CRBP1 [6]): < 1 nM

C=C(C)[C@@H]1CCC(C)=CC1c1c(O)cc(C)cc1O (stereo partly drawn) [CBDO, 5-methyl-2-[(6R)-3-methyl-6-prop-1-en-2-ylcyclohex-2-en-1-yl]benzene-1,3-diol]
Ki (CRBP1 [1]): ~1700 nM | fold increase of the Ki value (CRBP1 [1]; further increase relative to abn-CBDO): 6.3 fold

Reference: article PMC6420351 (ACS chemical biology, 2019)
